Laboratory results taken from ChEMBL document CHEMBL1157105, “Semisynthesis of natural flavones inhibiting tubulin polymerization, from hesperidin” (J Nat Prod, 2010).

Experiments:
[1] = species on record: Ovis aries; assay: Inhibition of sheep brain tubulin polymerization at 2.5 mM after 15 mins by turbidimetry
In short: (§1)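 Sheep brain microtubule protein purified by two 37 °C/0 °C assembly–disassembly cycles in 100 mM MES pH 6.6, 1 mM EGTA, 0.5 mM MgCl2. Compound in DMSO (1 µL) added to 150 µL microtubule solution, then incubated 37 °C 10 min and 0 °C 5 min. Polymerization rate read by turbidity at 350 nm. Reported as % inhibition at ~2.5 × 10^-3 M or IC50; deoxypodophyllotoxin reference, ratio IC50 compound/IC50 DPPT.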

[2] = system: KB; assay: Cytotoxicity against human KB cells at 1 uM after 72 hrs by MTS assay
[3] = system: HL-60; assay: Induction of apoptosis in human HL60 cells assessed as increase in caspase 3/7 activation at 50 nM after 48 hrs by fluorescence assay relative to control; type: functional
In short: (§2)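 HL60 cells grown in complete RPMI, seeded at 20 000 cells/well and treated with DMSO-dissolved compound. Vehicle controls; 1 µM doxorubicine positive control. Fluorescence (ex 360/em 465 nm) followed over 3 h. Reported as fold caspase 3/7 activation over control.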

[4] = Inhibition of sheep brain tubulin polymerization after 15 mins by turbidimetry; design: species or system Ovis aries; in short: as §1
[5] = system: KB; assay: Cytotoxicity against human KB cells after 72 hrs by MTS assay; type: functional, cell-based
In short: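 KB cells grown in D-MEM with 10% fetal calf serum under 5% CO2. Seeded at 600 cells/well and dosed 24 h later with DMSO solutions from 0.5 nM to 10 µM (1% DMSO final; vehicle controls). After 72 h, MTS added for 3 h at 37 °C and A490 read, in triplicate. % inhibition = (1 − OD treated/OD control) × 100; IC50 derived.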

[6] = species on record: Ovis aries; assay: Ratio of compound IC50 to DPPT IC50 for sheep brain tubulin polymerization; in short: as §1
[7] = system: HL-60; assay: Induction of apoptosis in human HL60 cells assessed as increase in caspase 3/7 activation at 500 nM after 48 hrs by fluorescence assay relative to control; type: functional; in short: as §2

SMILES | inhibition [1] [%] | IC50 [4] [µM] | Ratio IC50 [6] | Activity [2] [%] | fold change (FC) [3] | IC50 [5] [nM] | fold change (FC) [7]
COc1ccc(-c2oc3c(OC)c(OC)c(OC)c(O)c3c(=O)c2OC)cc1O |  | 1.3 | 0.46 |  | 6.9 | 8 | 
COc1ccc(-c2oc3c(N(C)C)c(OC)c(OC)c(O)c3c(=O)c2OC)cc1O | 0 |  |  | 40 |  |  | 
COc1cc(O)c2c(=O)c(OC)c(-c3ccc(OC)c(O)c3)oc2c1 [AYANIN] | 0 |  |  | 3 |  |  | 
COc1ccc(-c2oc3c(OC)c(O)c(OC)c(O)c3c(=O)c2OC)cc1O |  | 14 | 5 | 10 |  |  | 
COc1ccc(-c2oc3c(Br)c(OC)c(Br)c(O)c3c(=O)c2OC)cc1O | 36 |  |  |  | 3.2 | 404 | 

Second part, led by results:

inhibition [1] [%] | IC50 [4] [µM] | Ratio IC50 [6] | SMILES | Activity [2] [%] | fold change (FC) [3] | IC50 [5] [nM] | fold change (FC) [7]
0 |  |  | COc1ccc(-c2oc3c(OC)c(OC)cc(O)c3c(=O)c2OC)cc1O | 9 |  |  | 
 | 19 | 6.8 | COc1ccc(-c2oc3cc(OC)c(OC)c(O)c3c(=O)c2OC)cc1O [CASTICIN] |  |  | 97 | 5.3
